In brackets after ≈: the same amount, converted by molar mass.
Experiments:
Klebsiella pneumoniae = experiment: Antimicrobial activity derived as minimum inhibitory concentration are determined using brain-heart infusion medium against Klebsiella Pneumoniae Ottaviani; type: functional
In short: (§1)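 Broth dilution in brain-heart infusion. Inoculum 10^6 cells/mL. MIC taken as the lowest antibiotic concentration preventing visible growth after 24 h at 35 °C.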

Pseudomonas aeruginosa = experiment: Antimicrobial activity derived as minimum inhibitory concentration are determined using brain-heart infusion medium against Pseudomonas aeruginosa ATCC 10145; type: functional; in short: as §1
Salmonella paratyphi = experiment: Antimicrobial activity derived as minimum inhibitory concentration are determined using brain-heart infusion medium against Salmonella paratyphi B0248 K(Sclavo); type: functional, Salmonella enterica subsp. enterica serovar Paratyphi A; settings: Salmonella enterica
In short: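 Broth dilution in brain-heart infusion. Inoculum 10^6 cells/mL. Incubated 24 h at 35 °C. MIC taken as the lowest antibiotic concentration that prevented visible growth.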

Staphylococcus aureus [1] = experiment: Effective dose against Staphylococcus aureus in mice for peroral administration.; type: functional; settings: po
Escherichia coli = experiment: Antimicrobial activity derived as minimum inhibitory concentration are determined using brain-heart infusion medium against Escherichia coli ML/35.; type: functional; in short: as §1
Staphylococcus aureus [2] = experiment: Antimicrobial activity derived as minimum inhibitory concentration are determined using brain-heart infusion medium against Staphylococcus aureus 209 P(FDA); type: functional; in short: as §1
Staphylococcus aureus [3] = experiment: Effective dose against Staphylococcus aureus in mice for subcutaneous administration.; type: functional; settings: sc
Staphylococcus aureus [4] = experiment: Effective dose against infection of the mice due to Staphylococcus aureus administered perorally; type: functional; settings: po

| Structure (SMILES) | MIC (Klebsiella pneumoniae) | MIC (Pseudomonas aeruginosa) | MIC (Salmonella paratyphi) | ED50 (Staphylococcus aureus [1]) | MIC (Escherichia coli) | MIC (Staphylococcus aureus [2]) | ED50 (Staphylococcus aureus [3]) | ED50 (Staphylococcus aureus [4]) |
| --- | --- | --- | --- | --- | --- | --- | --- | --- |
| CC[N+](CC)(CC)c1c2c(O)c3c(O)c(C)c4c(c3c1O)C(=O)C(C)(O/C=C/C(OC)C(C)C(OC(C)=O)C(C)C(O)C(C)C(O)C(C)/C=C/C=C(/C)C(=O)N2)O4.[Br-] (centres undefined) | 50 µg/mL | 12 µg/mL | 25 µg/mL | > 20 mg/kg | > 50 µg/mL | 0.005 µg/mL | – | – |
| COC1/C=C/OC2(C)Oc3c(C)c(O)c4c(O)c(c5c([n-]c6c(C)ccc[n+]65)c4c3C2=O)NC(=O)/C(C)=C\C=C\C(C)C(O)C(C)C(O)C(C)C(OC(C)=O)C1C (centres undefined) | 6 µg/mL (≈ 7.63 µM) | 0.7 µg/mL (≈ 0.891 µM) | 6 µg/mL (≈ 7.63 µM) | > 10 mg/kg | 6 µg/mL (≈ 7.63 µM) | < 0.005 µg/mL | 0.47 mg/kg | – |
| COC(=O)c1ccc[n+](-c2c3c(O)c4c(O)c(C)c5c(c4c2O)C(=O)C(C)(O/C=C/C(OC)C(C)C(OC(C)=O)C(C)C(O)C(C)C(O)C(C)/C=C/C=C(/C)C(=O)N3)O5)c1.[Br-] (centres undefined) | > 50 µg/mL | > 50 µg/mL | 25 µg/mL | – | > 50 µg/mL | 0.07 µg/mL | – | – |
| COC1/C=C/OC2(C)Oc3c(C)c(O)c4c(O)c(c5c([n-]c6c7ccccc7cc[n+]65)c4c3C2=O)NC(=O)/C(C)=C\C=C\C(C)C(O)C(C)C(O)C(C)C(OC(C)=O)C1C (centres undefined) | 12 µg/mL (≈ 14.6 µM) | 0.7 µg/mL (≈ 0.852 µM) | 3 µg/mL (≈ 3.65 µM) | 2.22 mg/kg | 12 µg/mL (≈ 14.6 µM) | < 0.005 µg/mL | 0.81 mg/kg | – |
| COC1/C=C/OC2(C)Oc3c(C)c(O)c4c(O)c(c5c([n-]c6ccc(C)c[n+]65)c4c3C2=O)NC(=O)/C(C)=C\C=C\C(C)C(O)C(C)C(O)C(C)C(OC(C)=O)C1C (centres undefined) | 12 µg/mL (≈ 15.3 µM) | 3 µg/mL (≈ 3.82 µM) | 6 µg/mL (≈ 7.63 µM) | > 5 mg/kg | 6 µg/mL (≈ 7.63 µM) | < 0.005 µg/mL | > 2.5 mg/kg | – |
| COC1/C=C/OC2(C)Oc3c(C)c(O)c4c(O)c(c5c([n-]c6cccc[n+]65)c4c3C2=O)NC(=O)/C(C)=C\C=C\C(C)C(O)C(C)C(O)C(C)C(OC(C)=O)C1C (centres undefined) | 6 µg/mL (≈ 7.77 µM) | 6 µg/mL (≈ 7.77 µM) | 3 µg/mL (≈ 3.89 µM) | 10.3 mg/kg | 3 µg/mL (≈ 3.89 µM) | < 0.005 µg/mL | 0.21 mg/kg | – |
| COC1/C=C/OC2(C)Oc3c(C)c(O)c4c(O)c(c5c([n-]c6ccc(OCc7ccccc7)c[n+]65)c4c3C2=O)NC(=O)/C(C)=C\C=C\C(C)C(O)C(C)C(O)C(C)C(OC(C)=O)C1C (centres undefined) | > 50 µg/mL | 50 µg/mL (≈ 56.9 µM) | > 50 µg/mL | – | 50 µg/mL (≈ 56.9 µM) | < 0.005 µg/mL | – | – |
| COC1/C=C/OC2(C)Oc3c(C)c(O)c4c(O)c(c5c([n-]c6cc(C)cc[n+]65)c4c3C2=O)NC(=O)/C(C)=C\C=C\C(C)C(O)C(C)C(O)C(C)C(OC(C)=O)C1C (centres undefined) | 25 µg/mL (≈ 31.8 µM) | 15 µg/mL (≈ 19.1 µM) | 6 µg/mL (≈ 7.63 µM) | – | 6 µg/mL (≈ 7.63 µM) | < 0.005 µg/mL | – | > 10 mg/kg |
| COC1/C=C/OC2(C)Oc3c(C)c(O)c4c(O)c(c(-[n+]5cccc(C(N)=O)c5)c(O)c4c3C2=O)NC(=O)/C(C)=C\C=C\C(C)C(O)C(C)C(O)C(C)C(OC(C)=O)C1C.[Br-] (centres undefined) | > 50 µg/mL | > 50 µg/mL | > 50 µg/mL | > 20 mg/kg | > 50 µg/mL | 0.1 µg/mL | – | – |
| CO[C@H]1/C=C/O[C@@]2(C)Oc3c(C)c(O)c4c(O)c(c(/C=N/N5CCN(C)CC5)c(O)c4c3C2=O)NC(=O)/C(C)=C\C=C\[C@H](C)[C@H](O)[C@@H](C)[C@@H](O)[C@@H](C)[C@H](OC(C)=O)[C@@H]1C [RIFAMPIN] | 25 µg/mL (≈ 30.4 µM) | 12 µg/mL (≈ 14.6 µM) | 12 µg/mL (≈ 14.6 µM) | 0.14 mg/kg | 6 µg/mL (≈ 7.29 µM) | < 0.005 µg/mL | 0.14 mg/kg | – |
| COC1/C=C/OC2(C)Oc3c(C)c(O)c4c(O)c(c(-[n+]5ccc(C(C)(C)C)cc5)c(O)c4c3C2=O)NC(=O)/C(C)=C\C=C\C(C)C(O)C(C)C(O)C(C)C(OC(C)=O)C1C.[Br-] (centres undefined) | > 50 µg/mL | > 50 µg/mL | > 50 µg/mL | – | > 50 µg/mL | 0.01 µg/mL | – | – |
| COC1/C=C/OC2(C)Oc3c(C)c(O)c4c(O)c(c(-[n+]5ccccc5)c(O)c4c3C2=O)NC(=O)/C(C)=C\C=C\C(C)C(O)C(C)C(O)C(C)C(OC(C)=O)C1C.[Br-] (centres undefined) | > 50 µg/mL | 12 µg/mL | 50 µg/mL | > 20 mg/kg | > 50 µg/mL | 0.005 µg/mL | – | – |

— ChEMBL document CHEMBL1122905, “4-Deoxypyrido[1',2':1,2]imidazo[5,4-c]rifamycin SV derivatives. A new series of semisynthetic rifamycins with high antibacterial activity and low gastroenteric absorption” (1985)
